Assay results gathered from unrelated publications.
Compare with care: the assays were run in different laboratories.
Target: Serine/threonine-protein kinase Nek1 (NEK1, Homo sapiens, UniProt Q96PY6)
Residues used in one study (Q96PY6 1-1258): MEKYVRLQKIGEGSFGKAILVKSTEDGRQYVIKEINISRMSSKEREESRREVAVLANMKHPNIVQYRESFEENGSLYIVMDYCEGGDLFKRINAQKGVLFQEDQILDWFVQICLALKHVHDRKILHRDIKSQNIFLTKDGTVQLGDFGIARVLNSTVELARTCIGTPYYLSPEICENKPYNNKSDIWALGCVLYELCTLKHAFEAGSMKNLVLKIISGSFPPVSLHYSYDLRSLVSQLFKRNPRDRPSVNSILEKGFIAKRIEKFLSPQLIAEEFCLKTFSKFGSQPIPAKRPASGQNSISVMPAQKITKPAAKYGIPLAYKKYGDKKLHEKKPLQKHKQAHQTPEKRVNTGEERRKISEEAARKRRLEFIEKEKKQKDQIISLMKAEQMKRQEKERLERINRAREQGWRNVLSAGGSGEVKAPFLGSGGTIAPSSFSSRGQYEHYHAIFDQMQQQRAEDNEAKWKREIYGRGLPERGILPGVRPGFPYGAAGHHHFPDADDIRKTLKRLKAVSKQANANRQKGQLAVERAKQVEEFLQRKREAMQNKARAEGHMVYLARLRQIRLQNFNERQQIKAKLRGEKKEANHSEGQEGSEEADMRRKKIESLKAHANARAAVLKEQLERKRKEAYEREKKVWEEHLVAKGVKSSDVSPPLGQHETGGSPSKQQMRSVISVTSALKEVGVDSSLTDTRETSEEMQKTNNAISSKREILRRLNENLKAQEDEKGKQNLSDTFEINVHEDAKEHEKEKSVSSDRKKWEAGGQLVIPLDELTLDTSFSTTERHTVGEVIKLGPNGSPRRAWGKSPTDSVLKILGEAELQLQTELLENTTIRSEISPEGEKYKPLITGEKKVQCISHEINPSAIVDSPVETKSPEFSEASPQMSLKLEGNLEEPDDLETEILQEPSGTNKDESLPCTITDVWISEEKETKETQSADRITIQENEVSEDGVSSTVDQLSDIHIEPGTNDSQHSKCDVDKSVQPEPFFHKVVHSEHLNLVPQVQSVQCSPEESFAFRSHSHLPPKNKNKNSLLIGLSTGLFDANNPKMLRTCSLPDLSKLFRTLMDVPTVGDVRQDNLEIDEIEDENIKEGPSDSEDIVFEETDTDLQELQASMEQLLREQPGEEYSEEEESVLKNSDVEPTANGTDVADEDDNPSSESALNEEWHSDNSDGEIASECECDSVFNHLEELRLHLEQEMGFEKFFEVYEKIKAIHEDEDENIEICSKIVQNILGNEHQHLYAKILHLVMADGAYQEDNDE

c1cnn2ncc(-c3ccnc(N4CCC45COC5)n3)c2c1 — remaining binding (binding; 1 µM): 100%
CO[C@@H](C)c1c(Nc2ccc([C@@H](N(C)C(=O)C3CCS(=O)(=O)CC3)C(F)(F)F)cc2)cnc2cc(Cl)nn12 — remaining binding (cell-free assay, competition with immobilised ligand; 1 µM): 100%
O=C1Nc2ccc(Cl)cc2C1=Cc1cc(Cl)c(O)c(Cl)c1 — remaining signal (cell-free assay; 0.5 µM): 81.5%
Nc1c(C(=O)NCc2ccc(C(=O)NCCCC3CCCCC3)cc2)cnn1-c1ccccc1 — remaining binding (cell-free assay, competition with immobilised ligand; 0.1 µM): 84%
CCN1CCN(Cc2ccc(NC(=O)c3ccc(C)c(Oc4ccnc5[nH]ccc45)c3)cc2C(F)(F)F)CC1 — inhibition (target engagement in cells, inhibitor, chemoproteomics; A-375; 0.5 µM): -10.4%
CS(=O)(=O)c1cc(C2(NC(=O)c3cncc4c3cnn4-c3ccc(F)cc3)CC2)ccn1 — remaining binding (cell-free assay, competition with immobilised ligand; 1 µM): 45%
CN1CC(Oc2cnc(C#N)cc2-c2ccn3nc(NC(=O)C4CC4)cc3c2)C1 — inhibition (enzyme activity, inhibitor; 1 µM): 8%
Cc1ccc(C(=O)Nc2ccc(CN3CCN(C)CC3)c(C(F)(F)F)c2)cc1C#Cc1cnc2cccnn12 — remaining activity (enzyme activity, inhibitor; 23.5 nM): 98%
Cc1sc(C(=O)NC2COC2)cc1-n1cc(NC(=O)Nc2c(F)cccc2Cl)cn1 — remaining activity (enzyme activity, inhibitor; 10 µM): 90.4%
CCN1CCN(Cc2ccc(NC(=O)c3ccc(C)c(/C=C/c4cnc5[nH]ccc5c4OC)c3)cc2C(F)(F)F)CC1 — inhibition (target engagement in cells, inhibitor, chemoproteomics; A-375; 0.5 µM): -15.8%
O=C(Nc1cnn(-c2csc(C(=O)NC3COC3)c2)c1)Nc1ccccc1Cl — remaining activity (enzyme activity, inhibitor; 5 µM): 112%
C[C@@H](c1cccc(C#N)c1)n1cc(Cl)cc(C(N)=O)c1=N — remaining binding (cell-free assay, competition with immobilised ligand; 1 µM): 100%
COc1cc(Cl)c(C(=O)N[C@@H](CN[C@H]2CC[C@@H](N)CC2)Cc2ccc(C#N)cc2)cc1-c1ccc(CN[C@H](C)c2ccc(C)cc2)o1 — remaining activity (enzyme activity, inhibitor; 1 µM): 93%
CCCCNc1ncc2c(-c3ccc(F)cc3)nn(C[C@H]3CC[C@H](N)CC3)c2n1 — inhibition (target engagement in cells, inhibitor, chemoproteomics; 20 mM): -3.7%
CC(C)(C)c1nc(-c2cccc(NS(=O)(=O)c3c(F)cccc3F)c2F)c(-c2ccnc(N)n2)s1 — remaining activity (enzyme activity, inhibitor, radiometric; 1 µM): 63%
Cc1c(NC(=O)c2cc(C(N)=O)nc3cc(F)ccc23)c(C(F)(F)F)nn1Cc1ccc(C(C)(C)C)cc1 — remaining binding (cell-free assay, competition with immobilised ligand; 1 µM): 97%
COc1cc2ncnc(Nc3ccc(Oc4ccccc4)c(C)c3C)c2cc1OC — inhibition (enzyme activity, inhibitor; 1 µM): -2%
CC/C(=N\NC(=O)NCc1cccc(O)c1)c1ccc(O)c(C)c1O — inhibition (enzyme activity, inhibitor; 0.1 µM): -6%
N#CCCc1ccc2c(c1)-c1[nH]c3ccc([N+](=O)[O-])cc3c1CC(=O)N2 — remaining signal (cell-free assay; 0.5 µM): 132%
Cn1cnc(Br)c1C1=CN(c2ncnc3[nH]cnc23)CCS1 — inhibition (enzyme activity, inhibitor, radiometric; 50 nM): 33.1%
COc1ccc(COc2ccc(Cc3cnc(N)nc3N)cc2OC)cc1 — remaining signal (cell-free assay; 0.5 µM): 95.6%
C[C@H](c1ccc(F)cc1)N(Cc1cccc(C(=O)O)c1)C(=O)c1cnc2ccccc2c1 — remaining binding (cell-free assay, competition with immobilised ligand; 1 µM): 100%
